ChEMBL document CHEMBL4346653, “A2B Adenosine Receptor Antagonists with Picomolar Potency” (J Med Chem, 2019)

Assays:
[1] = molecular target: T1, Adenosine receptor A1 (Homo sapiens) (UniProt P30542); test: Displacement of [3H]CCPA from recombinant human A1 adenosine receptor expressed in CHO cell membranes at 1 uM measured after 90 mins in presence of adenosine deaminase by liquid scintillation counting method relative to control
T1 sequence (whole entry): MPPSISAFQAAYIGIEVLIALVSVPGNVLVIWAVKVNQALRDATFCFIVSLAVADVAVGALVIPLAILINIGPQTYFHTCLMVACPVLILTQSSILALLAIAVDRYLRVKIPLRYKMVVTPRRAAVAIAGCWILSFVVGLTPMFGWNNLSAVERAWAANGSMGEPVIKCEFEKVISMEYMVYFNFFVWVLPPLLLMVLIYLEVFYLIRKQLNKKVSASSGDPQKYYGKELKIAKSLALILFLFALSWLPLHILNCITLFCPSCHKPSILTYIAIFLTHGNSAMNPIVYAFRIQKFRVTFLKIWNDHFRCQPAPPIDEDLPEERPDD
Procedure, shortened: (§1)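 Single-point competition binding at human AR subtype membranes, each against its own tritiated radioligand. The test compound is given at 1 μM, and the result is reported as percent inhibition of radioligand binding. The radioligand-specific footnotes give n = 3.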

Adenosine receptor A3 = molecular target: T2, Adenosine receptor A3 (Homo sapiens, UniProt P0DMS8); test: Displacement of [3H]PSB-11 from recombinant human A3 adenosine receptor expressed in CHO cell membranes measured after 45 mins in presence of adenosine deaminase by liquid scintillation counting method
T2 sequence (P0DMS8 whole entry): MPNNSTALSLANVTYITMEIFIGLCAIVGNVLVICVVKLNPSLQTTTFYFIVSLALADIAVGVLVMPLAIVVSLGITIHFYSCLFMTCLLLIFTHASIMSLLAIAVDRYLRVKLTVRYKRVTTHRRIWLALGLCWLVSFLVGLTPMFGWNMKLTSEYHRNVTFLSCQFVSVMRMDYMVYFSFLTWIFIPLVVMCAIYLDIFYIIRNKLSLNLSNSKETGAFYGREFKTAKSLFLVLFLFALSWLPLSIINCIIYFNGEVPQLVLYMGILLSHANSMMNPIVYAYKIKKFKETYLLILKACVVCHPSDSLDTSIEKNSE
Procedure, shortened: (§2)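 Competition binding on membranes of cells recombinantly expressing the human receptor (CHO or HEK cells), with tritiated radioligand per subtype: [3H]PSB-603 for A2B, [3H]MSX-2 for A2A, [3H]CCPA for A1, [3H]PSB-11 for A3. Ki ± SEM from n = 3, some from extrapolated curves. Weak binders are reported as % inhibition of radioligand binding at 1 μM.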

Homo sapiens [2] = species on record: Homo sapiens; test: Selectivity index, ratio of Ki for displacement of [3H]CCPA from recombinant human A1 adenosine receptor expressed in CHO cell membranes to Ki for displacement of [3H]PSB-603 from recombinant human A2B adenosine receptor expressed in CHO cell membranes
Adenosine receptor A2a [3] = molecular target: T3, Adenosine receptor A2a (Homo sapiens, UniProt P29274); test: Displacement of [3H]MSX-2 from recombinant human A2A adenosine receptor expressed in CHO cell membranes measured after 30 mins in presence of adenosine deaminase by liquid scintillation counting method; procedure, shortened: as §2
Homo sapiens [4] = species on record: Homo sapiens; test: Selectivity index, ratio of Ki for displacement of [3H]PSB-11 from recombinant human A3 adenosine receptor expressed in CHO cell membranes to Ki for displacement of [3H]PSB-603 from recombinant human A2B adenosine receptor expressed in CHO cell membranes
Adenosine receptor A2a [5] = molecular target: T3, Adenosine receptor A2a; test: Displacement of [3H]MSX-2 from recombinant human A2A adenosine receptor expressed in CHO cell membranes at 1 uM measured after 30 mins in presence of adenosine deaminase by liquid scintillation counting method relative to control; procedure, shortened: as §1
Adenosine receptor A2b = molecular target: T4, Adenosine receptor A2b (Homo sapiens, UniProt P29275); test: Displacement of [3H]PSB-603 from recombinant human A2B adenosine receptor expressed in CHO cell membranes measured after 75 mins in presence of adenosine deaminase by liquid scintillation counting method; procedure, shortened: as §2
T4 sequence (P29275 whole entry): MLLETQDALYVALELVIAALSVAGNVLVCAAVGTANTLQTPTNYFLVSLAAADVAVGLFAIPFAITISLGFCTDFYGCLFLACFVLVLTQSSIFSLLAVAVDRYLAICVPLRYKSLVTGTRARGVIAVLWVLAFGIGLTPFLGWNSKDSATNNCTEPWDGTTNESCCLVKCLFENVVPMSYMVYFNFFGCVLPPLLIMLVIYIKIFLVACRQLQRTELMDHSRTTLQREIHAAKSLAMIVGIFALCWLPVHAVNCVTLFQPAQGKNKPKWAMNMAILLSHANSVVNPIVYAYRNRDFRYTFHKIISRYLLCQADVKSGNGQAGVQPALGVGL

Adenosine receptor A1 = molecular target: T5, Adenosine receptor A1 (Homo sapiens, UniProt P30542); test: Displacement of [3H]CCPA from recombinant human A1 adenosine receptor expressed in CHO cell membranes measured after 90 mins in presence of adenosine deaminase by liquid scintillation counting method; procedure, shortened: as §2
T5 sequence (P30542 whole entry): T1 sequence (whole entry)

[6] = molecular target: T6, Adenosine receptor A3 (Homo sapiens) (UniProt P0DMS8); test: Displacement of [3H]PSB-11 from recombinant human A3 adenosine receptor expressed in CHO cell membranes at 1 uM measured after 45 mins in presence of adenosine deaminase by liquid scintillation counting method relative to control; procedure, shortened: as §1
T6 sequence (whole entry): T2 sequence (P0DMS8 whole entry)

Homo sapiens [7] = species on record: Homo sapiens; test: Selectivity index, ratio of Ki for displacement of [3H]MSX-2 from recombinant human A2A adenosine receptor expressed in CHO cell membranes to Ki for displacement of [3H]PSB-603 from recombinant human A2B adenosine receptor expressed in CHO cell membranes

T3 sequence (P29274 whole entry): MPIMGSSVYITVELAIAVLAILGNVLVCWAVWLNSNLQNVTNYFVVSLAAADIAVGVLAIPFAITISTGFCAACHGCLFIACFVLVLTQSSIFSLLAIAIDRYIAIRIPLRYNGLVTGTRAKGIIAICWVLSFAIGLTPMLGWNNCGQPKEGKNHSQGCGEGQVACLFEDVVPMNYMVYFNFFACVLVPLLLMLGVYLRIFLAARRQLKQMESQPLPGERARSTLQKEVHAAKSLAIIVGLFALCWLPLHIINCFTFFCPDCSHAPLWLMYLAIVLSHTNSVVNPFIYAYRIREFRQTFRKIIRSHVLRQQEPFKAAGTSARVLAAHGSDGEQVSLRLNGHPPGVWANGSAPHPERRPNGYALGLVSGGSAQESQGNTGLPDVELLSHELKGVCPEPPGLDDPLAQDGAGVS

Row | SMILES | inhibition [1] [%] | Ki (Adenosine receptor A3) [µM] | Ratio Ki (Homo sapiens [2]) | Ki (Adenosine receptor A2a [3]) [µM] | Ratio Ki (Homo sapiens [4]) | inhibition (Adenosine receptor A2a [5]) [%] | Ki (Adenosine receptor A2b) [µM] | Ki (Adenosine receptor A1) [µM] | inhibition [6] [%] | Ratio Ki (Homo sapiens [7])
1 | CCCn1c(=O)[nH]c2nc(-c3ccc(S(=O)(=O)N4CCN(c5ccc(OC)c(Cl)c5)CC4)cc3)[nH]c2c1=O | 23 | > 1 | > 2840 | > 1 | > 2840 | 31 | 0.000352 | > 1 | 1 | > 2840
2 | CCCn1c(=O)[nH]c2nc(-c3ccc(S(=O)(=O)N4CCN(c5ccc(Cl)cc5F)CC4)cc3)[nH]c2c1=O | 9 | > 1 | > 500 | > 1 | > 500 | 6 | 0.00191 | > 1 | 14 | > 500
3 | CCCn1c(=O)[nH]c2nc(-c3ccc(S(=O)(=O)N4CCN(c5ccc(C)cc5)CC4)cc3)[nH]c2c1=O | 12 | > 1 | > 1420 | > 1 | > 1420 | 34 | 0.000706 | > 1 | 25 | > 1420
4 | CCCn1c(=O)[nH]c2nc(-c3ccc(S(=O)(=O)N4CCN(c5ccc(I)cc5)CC4)cc3)[nH]c2c1=O | 24 | > 1 | > 6290 | 2.99 | > 6290 |  | 0.000159 | > 1 | 36 | > 6290
5 | CCCn1c(=O)[nH]c2nc(-c3ccc(S(=O)(=O)N4CCN(c5cccc(Cl)c5)CC4)cc3)[nH]c2c1=O | 21 | 0.0535 |  | 1 | 160 | 42 | 0.000342 | > 1 |  | 
6 | CCCn1c(=O)[nH]c2nc(-c3ccc(S(=O)(=O)N4CCN(c5ccccc5F)CC4)cc3)[nH]c2c1=O | 13 | > 1 | > 310 | > 1 | > 310 | 27 | 0.00322 | > 1 | 9 | > 310
